Measurements from ChEMBL document CHEMBL2203225, “Dehydrozingerone, a structural analogue of curcumin, induces cell-cycle arrest at the G2/M phase and accumulates intracellular ROS in HT-29 human colon cancer cells” (J Nat Prod, 2012).
Calls of active or inactive are those of the source. The rule behind the calls is not given here.

How the values were obtained:
HT-29 [1] = assay: Cytotoxicity against human HT-29 cells assessed as dead cells at GI70 concentration after 72 hrs by WST-8 assay; format: functional
Procedure, shortened: (§1)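 HT-29 colon cancer cells grown in DMEM with 10% FBS, 2 mM glutamine, penicillin and streptomycin at 37 °C, 5% CO2. Cells exposed to compound or vehicle (0.1% DMSO) for 72 h. Live and dead cells were counted by ViaCount staining on a Guava EasyCyte Plus flow cytometer, and percent dead cells was calculated. Mean ± SD, n = 3.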

HT-29 [2] = assay: Cytotoxicity against human HT-29 cells assessed as dead cells at > 31.3 uM after 72 hrs by […]; format: functional; procedure, shortened: as §1
HT-29 [3] = assay: Cytotoxicity against human HT-29 cells assessed as growth inhibition after 72 hrs by WST-8 assay; format: functional
Procedure, shortened: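 Viability read by WST-8 (Cell Counting Kit-8) after 72 h incubation of HT-29 cells with compound. Cells cultured in DMEM with 10% FBS at 37 °C, 5% CO₂. Means ± SD, n = 3.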

HT-29 [4] = assay: Induction of ROS generation in human HT-29 cells at > 250 uM after 24 hrs by FACS flow cytometry; format: functional, cell-based
HT-29 [5] = assay: Cell cycle arrest in human HT-29 cells assessed as ROS-stimulated accumulation at G2/M phase at 62.5 to 250 uM after 24 hrs by propidium iodide based FACS flow cytometry
HT-29 [6] = assay: Cell cycle arrest in human HT-29 cells assessed as accumulation at G2/M phase at 250 uM after 24 hrs by propidium iodide based FACS flow cytometry; format: functional
Procedure, shortened: (§2)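 HT-29 cells exposed 24 h to 125, 250 or 500 μM, with 0.1% DMSO as vehicle control. Permeabilized with 0.1% Triton X-100, stained with 100 μg/mL PI and analysed by FACSCalibur for G1/S/G2/M percentages. Means ± SD, n = 3; significance tested against DMSO control.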

WI-38 [7] = assay: Cytotoxicity against human WI38 cells assessed as growth inhibition after 72 hrs by WST-8 assay; format: cell-based; conditions: wi-38, 72 h
WI-38 [8] = assay: Cell cycle arrest in human WI38 cells assessed as ROS-stimulated accumulation at G2/M phase at 250 uM after 24 hrs by propidium iodide based FACS flow cytometry in presence of N-acetyl-L-cysteine; conditions: wi-38, 24 h
HCT-15 [9] = assay: Cell cycle arrest in human HCT15 cells assessed as ROS-stimulated accumulation at G2/M phase after 24 hrs by propidium iodide based FACS flow cytometry in presence of alpha-tocopherol; format: functional
HCT-15 [10] = assay: Cell cycle arrest in human HCT15 cells assessed as ROS-stimulated accumulation at G2/M phase after 24 hrs by propidium iodide based FACS flow cytometry in presence of L-ascorbic acid; format: functional
HCT-15 [11] = assay: Cell cycle arrest in human HCT15 cells assessed as ROS-stimulated accumulation at G2/M phase after 24 hrs by propidium iodide based FACS flow cytometry in presence of N-acetyl-L-cysteine; format: functional
HCT-116 [12] = assay: Cell cycle arrest in human HCT116 cells assessed as ROS-stimulated accumulation at G2/M phase after 24 hrs by propidium iodide based FACS flow cytometry in presence of alpha-tocopherol; format: functional
HCT-116 [13] = assay: Cell cycle arrest in human HCT116 cells assessed as ROS-stimulated accumulation at G2/M phase after 24 hrs by propidium iodide based FACS flow cytometry in presence of L-ascorbic acid; format: functional
HCT-116 [14] = assay: Cell cycle arrest in human HCT116 cells assessed as ROS-stimulated accumulation at G2/M phase after 24 hrs by propidium iodide based FACS flow cytometry in presence of N-acetyl-L-cysteine; format: functional
HCT-15 [15] = assay: Cytotoxicity against human HCT15 cells assessed as growth inhibition after 72 hrs by WST-8 assay; format: functional, cell-based
HCT-116 [16] = assay: Cytotoxicity against human HCT116 cells assessed as growth inhibition after 72 hrs by WST-8 assay; format: functional, cell-based
HT-29 [17] = assay: Cell cycle arrest in human HT-29 cells assessed as ROS-stimulated accumulation at G2/M phase at 125 to 500 uM after 24 hrs by propidium iodide based FACS flow cytometry in presence of N-acetyl-L-cysteine; format: functional
Procedure, shortened: (§3)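 HT-29 cells grown in DMEM with 10% FBS and 2 mM glutamine at 37 °C, 5% CO₂, treated 24 h, then permeabilized with 0.1% Triton X-100. Stained with 100 μg/mL propidium iodide and analysed for G1, S and G2/M fractions by FACSCalibur flow cytometry. Data are means ± SD, n = 3, versus 0.1% DMSO control.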

HT-29 [18] = assay: Cell cycle arrest in human HT-29 cells assessed as ROS-stimulated increase in p21 at 250 to 500 uM after 24 hrs by Western blotting in presence of N-acetyl-L-cysteine; format: functional, cell-based
HT-29 [19] = assay: Cell cycle arrest in human HT-29 cells transfected with p21 siRNA assessed as accumulation at G2/M phase at 500 uM after 24 hrs by propidium iodide based FACS flow cytometry; format: functional
Procedure, shortened: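 HT-29 cells transiently transfected for 24 h with 10 nM p21 or negative-control siRNA using Lipofectamine RNAiMAX, alongside 24 h exposure to 500 μM or 0.1% DMSO. Cells were PI-stained and cell-cycle phases quantified by flow cytometry. Means ± SD, n = 3, versus DMSO-treated control.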

HT-29 [20] = assay: Upregulation of p21 gene expression in human HT-29 cells assessed as decrease in phosphorylated CDK1 at Thr161 at 500 uM after 24 hrs by Western blotting; format: functional, cell-based
Procedure, shortened: (§4)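 HT-29 cells treated 24 h or given 0.1% DMSO, then lysed in 50 mM Tris-HCl with 1% SDS and protease inhibitors. Blots were blocked in 5% skim milk/TBST for 1 h at RT and probed with primary antibody for 1 h at RT. Detection by ECL, with β-actin as loading control.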

HT-29 [21] = assay: Upregulation of p21 gene expression in human HT-29 cells at > 250 uM after 24 hrs by Western blotting; format: functional, cell-based; procedure, shortened: as §4
HT-29 [22] = assay: Upregulation of Cyclin B gene expression in human HT-29 cells at 125 to 500 uM after 24 hrs by Western blotting; format: functional, cell-based; procedure, shortened: as §4
HT-29 [23] = assay: Upregulation of CDK1 gene expression in human HT-29 cells at 125 to 500 uM after 24 hrs by Western blotting; format: functional, cell-based; procedure, shortened: as §4
HT-29 [24] = assay: Cell cycle arrest in human HT-29 cells assessed as accumulation at G2/M phase at > 250 uM after 24 hrs by propidium iodide based FACS flow cytometry relative to control; format: functional; procedure, shortened: as §2
HT-29 [25] = assay: Cytotoxicity against human HT-29 cells assessed as dead cells at 1000 uM after 72 hrs by […]; format: functional; procedure, shortened: as §1
HT-29 [26] = assay: Cytotoxicity against human HT-29 cells assessed as dead cells at 500 uM after 72 hrs by […]; format: functional; procedure, shortened: as §1
HT-29 [27] = assay: Cell cycle arrest in human HT-29 cells assessed as ROS-stimulated accumulation at G2/M phase after 24 hrs by propidium iodide based FACS flow cytometry in presence of L-ascorbic acid; format: functional; procedure, shortened: as §3
HT-29 [28] = assay: Cell cycle arrest in human HT-29 cells assessed as ROS-stimulated accumulation at G2/M phase after 24 hrs by propidium iodide based FACS flow cytometry in presence of alpha-tocopherol; format: functional; procedure, shortened: as §3
HT-29 [29] = assay: Cell cycle arrest in human HT-29 cells assessed as ROS-stimulated accumulation at G2/M phase after 24 hrs by propidium iodide based FACS flow cytometry in presence of MnTBAP; format: functional; procedure, shortened: as §3
HT-29 [30] = assay: Cell cycle arrest in human HT-29 cells assessed as ROS-stimulated accumulation at G2/M phase after 24 hrs by propidium iodide based FACS flow cytometry in presence of PEG-penetreated catalase; format: functional; procedure, shortened: as §3
HT-29 [31] = assay: Cell cycle arrest in human HT-29 cells assessed as ROS-stimulated accumulation at G2/M phase after 24 hrs by propidium iodide based FACS flow cytometry in presence of SOD; format: functional; procedure, shortened: as §3

SMILES: COc1cc(/C=C/C(=O)CC(=O)/C=C/c2ccc(O)c(OC)c2)ccc1O [CURCUMIN]
- Activity (HT-29 [1]): 45%
- Activity (HT-29 [2]): 84%

SMILES: COc1ccc(/C=C/C(C)=O)cc1O
- growth inhibition (GI) (HT-29 [3]): Active
- Activity (HT-29 [4]): Active
- Activity (HT-29 [5]): Active

SMILES: COc1cccc(/C=C/C(C)=O)c1O
- growth inhibition (GI) (HT-29 [3]): Active
- Activity (HT-29 [4]): Active
- Activity (HT-29 [5]): Active

SMILES: COc1cc(/C=C/C(C)=O)ccc1O [DEHYDROZINGERONE]
- growth inhibition (GI) (HT-29 [3]): Active
- Activity (HT-29 [6]): Active
- Activity (WI-38 [7]): Toxic
- Activity (WI-38 [8]): Toxic
- Activity (HCT-15 [9]): Active
- Activity (HCT-15 [10]): Active
- Activity (HCT-15 [11]): inactive
- Activity (HCT-116 [12]): Active
- Activity (HCT-116 [13]): Active
- Activity (HCT-116 [14]): inactive
- growth inhibition (GI) (HCT-15 [15]): Active
- growth inhibition (GI) (HCT-116 [16]): Active
- Activity (HT-29 [17]): inactive
- Activity (HT-29 [18]): inactive
- Activity (HT-29 [4]): Active
- Activity (HT-29 [19]): inactive
- Activity (HT-29 [20]): Active
- Activity (HT-29 [21]): Active
- Activity (HT-29 [22]): inactive
- Activity (HT-29 [23]): inactive
- fold change (FC) (HT-29 [24]): 2
- Activity (HT-29 [1]): 11%
- Activity (HT-29 [25]): 37%
- Activity (HT-29 [26]): 22%
- Activity (HT-29 [27]): Active
- Activity (HT-29 [28]): Active
- Activity (HT-29 [29]): Active
- Activity (HT-29 [30]): Active
- Activity (HT-29 [31]): Active
- Activity (HT-29 [5]): Active
